In assay [1] the target is T1, Glycine receptor subunit alpha-1 (Homo sapiens, UniProt P23415).
T1 sequence (P23415 whole entry): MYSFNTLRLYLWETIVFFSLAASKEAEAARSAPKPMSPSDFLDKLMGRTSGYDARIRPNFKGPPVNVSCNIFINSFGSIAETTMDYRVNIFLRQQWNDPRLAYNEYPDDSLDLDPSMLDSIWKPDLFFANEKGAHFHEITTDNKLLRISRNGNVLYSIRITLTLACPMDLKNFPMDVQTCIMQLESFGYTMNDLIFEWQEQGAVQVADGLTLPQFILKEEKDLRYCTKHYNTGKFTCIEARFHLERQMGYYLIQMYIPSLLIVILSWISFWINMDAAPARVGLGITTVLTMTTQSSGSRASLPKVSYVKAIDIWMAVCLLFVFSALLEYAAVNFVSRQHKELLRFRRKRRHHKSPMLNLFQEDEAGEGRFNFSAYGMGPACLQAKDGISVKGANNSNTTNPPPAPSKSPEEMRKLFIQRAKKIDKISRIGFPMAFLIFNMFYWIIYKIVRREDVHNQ
Put plainly: Antagonist activity at human glycine alpha-1 receptor in HEK293 cells by FMP assay. The format is functional, cell-based.

Assay [2] in a line: Displacement of [3H]methyllycaconitine from chimeric alpha-7nAChR Y195F mutant/5HT3A receptor in tsA201 cells. It is filed as cell-based, Homo sapiens. In outline: (§1)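 tsA-201 cells transiently transfected with 4 µg WT or mutant α7/5-HT3A chimera and assayed 2 days later. Membranes washed twice at 50000g in 50 mM Tris-HCl pH 7.2. Incubated with 0.5 nM [3H]MLA and compound for 2.5 h at room temperature with shaking; nonspecific binding with 5 mM (S)-nicotine. PEI-soaked GF/C filtration, scintillation counting. Ki derived; duplicate, 3–7 experiments.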

A further assay concerns tsA201. Briefly: Displacement of [3H]methyllycaconitine from chimeric alpha-7nAChR W149Y mutant/5HT3A receptor W149Y mutant in tsA201 cells. The format is cell-based. Conditions: Homo sapiens. Summed up:
as §1
For orientation: Displacement assays read how much labelled ligand stays bound in the presence of the test substance.

The nature of assay [3]: Displacement of [3H]methyllycaconitine from chimeric alpha-7nAChR N107A mutant/5HT3A receptor in tsA201 cells. The format is cell-based, Homo sapiens. In outline: as §1
Assay [4] concerns the target Neuronal acetylcholine receptor subunit alpha-7 (Homo sapiens, UniProt P36544). Briefly: Displacement of [3H]methyllycaconitine from human alpha-7 in tsA201 cells coexpressed with 5HT3A receptor. The format is cell-based.

The values below come from ChEMBL document CHEMBL1148788 (J Med Chem, 2007).

The source made the active and inactive calls. The rule behind the calls is not given here. Some results are limits rather than exact numbers.

Neuronal acetylcholine receptor subunit alpha-7, sequence (P36544 whole entry): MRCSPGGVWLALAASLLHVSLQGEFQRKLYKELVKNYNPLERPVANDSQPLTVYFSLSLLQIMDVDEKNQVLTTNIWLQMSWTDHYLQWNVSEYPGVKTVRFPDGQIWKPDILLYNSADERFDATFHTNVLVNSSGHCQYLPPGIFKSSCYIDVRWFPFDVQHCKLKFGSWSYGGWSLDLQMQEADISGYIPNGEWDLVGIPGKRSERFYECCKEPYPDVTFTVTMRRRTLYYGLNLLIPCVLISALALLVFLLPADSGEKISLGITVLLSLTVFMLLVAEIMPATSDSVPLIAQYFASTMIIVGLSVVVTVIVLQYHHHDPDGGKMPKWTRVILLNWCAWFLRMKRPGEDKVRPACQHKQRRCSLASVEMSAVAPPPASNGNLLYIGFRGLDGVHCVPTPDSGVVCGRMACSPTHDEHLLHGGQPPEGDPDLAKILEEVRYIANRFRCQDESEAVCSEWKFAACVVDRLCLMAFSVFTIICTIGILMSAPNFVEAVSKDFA

As to `O=[N+]([O-])c1ccc(C[N+]23CC[C@@H]4[C@@H]5[C@@H]6[C@@H](OCC=C(C2)[C@@H]6C[C@@H]43)N2c3ccccc3[C@@]34CC[N+]6(Cc7ccc([N+](=O)[O-])cc7)CC7=CCO[C@H]([C@@H]([C@H]23)[C@H]7C[C@@H]46)N5c2ccccc2)cc1.[Br-].[Br-]` (some centres undefined), the IC50 (as a rule, the point on the concentration scale where inhibition reaches its midpoint) in assay [1] was more than 100000 nM. Moreover, the pIC50 (commonly the negative decadic logarithm of the IC50, by convention in mol/L) in assay [1] (hek293) was less than 4. Also, the Ki is 50 nM in assay [2], 17 nM in assay [3], 22 nM in assay [4] (read-out: Ki) and 20 nM in assay [4] (read-out: pKi (converted)). The pKi (in general, the Ki on a negative log10 scale, so that one unit is a factor of ten) in assay [2] was 7.3; in assay [3], 7.76. In addition, the outcome with tsA201 was inactive.
